ChEMBL document CHEMBL3526151, “Reversible disulfide formation of the glutamate carboxypeptidase II inhibitor E2072 results in prolonged systemic exposures in vivo” (Drug Metab Dispos, 2012)

Legend:
[1] = AUC(0 to infinity) in Sprague-Dawley rat at 10 mg/kg, po administered via gavage measured under fed conditions by LC-MS/MS analysis; format: ADME, organism-based; set-up: time infinity, dose 10 mg/kg, route oral; settings: plasma
How it was run: (§1)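 Nonfasted male Sprague-Dawley rats given a single 10 mg/kg oral dose in 50 mM HEPES buffered saline, pH 7.4. Plasma collected 0.25–24 h into heparin/NEM tubes and assayed by LC-MS/MS. Noncompartmental parameters derived, including Cl/F and Vd/F. Mean ± S.D., n = 6–9.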

[2] = Apparent volume of distribution in Sprague-Dawley rat at 10 mg/kg, po administered via gavage measured under fed conditions by LC-MS/MS analysis; format: ADME, organism-based; set-up: dose 10 mg/kg, route oral; settings: in vivo; how it was run: as §1
[3] = Clearance in Sprague-Dawley rat at 10 mg/kg, iv by LC-MS/MS analysis; format: ADME, organism-based; set-up: dose 10 mg/kg, route intravenous; settings: in vivo
How it was run: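 Male Sprague-Dawley rats dosed intravenously at 10 mg/kg (n = 6). Blood sampling extended to 7 days into heparin tubes containing NEM. Plasma assayed for parent and homodisulfide by LC-MS/MS, calibration range 1–5000 ng/ml. Noncompartmental analysis, t1/2 = 0.693/λz. Mean ± S.D.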

[4] = Volume of distribution in Sprague-Dawley rat at 10 mg/kg, iv by LC-MS/MS analysis; format: ADME, organism-based; set-up: dose 10 mg/kg, route intravenous; settings: in vivo
[5] = Cmax in cynomolgus monkey at 5 mg/kg, iv administered as bolus injection by LC-MS/MS analysis; format: ADME, organism-based, Macaca fascicularis; set-up: dose 5 mg/kg, route intravenous; settings: in vivo
How it was run: (§2)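 Cynomolgus monkeys (n = 3) received a nominal 5 mg/kg dose in 50 mM HEPES, TCEP-treated to prevent disulfide formation. Dosing was either an IV bolus via cephalic or saphenous vein or oral. Arterial cannula blood was collected into NEM-containing heparinized tubes for up to 9 days and analyzed by LC-MS/MS. Noncompartmental analysis gave t1/2 = 0.693/λz and F% = dose-normalized mean AUCinf p.o./i.v. ×100.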

[6] = Volume of distribution in cynomolgus monkey at 5 mg/kg, iv administered as bolus injection by LC-MS/MS analysis; format: ADME, organism-based, Macaca fascicularis; set-up: dose 5 mg/kg, route intravenous; settings: in vivo
How it was run: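 Monkey i.v. bolus at 5 mg/kg nominal (n=3), TCEP-treated HEPES solution, via cephalic or saphenous vein. Arterial blood into NEM tubes over 9 days. Plasma measured by LC-MS/MS; Vd = dose/(AUCinf·λz).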

[7] = Cmax in cynomolgus monkey at 5 mg/kg, po by LC-MS/MS analysis; format: ADME, organism-based, Macaca fascicularis; set-up: dose 5 mg/kg, route oral; settings: in vivo; how it was run: as §2
[8] = Cmax in Sprague-Dawley rat kidney at 10 mg/kg, po administered as single dose measured per gm of tissue by LC-MS/MS analysis; format: ADME, organism-based; set-up: dose 10 mg/kg, route oral
How it was run: (§3)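 Male Sprague-Dawley rats were dosed orally with 10 mg/kg/day, either once or daily for 5 days; n = 4 per group. Blood was taken by cardiac puncture and liver, kidney, brain and sciatic nerve were collected at 0–8 h post-dose. Tissues were homogenized in PBS containing NEM at equal volume per gram. NEM-derivatized analyte was extracted with methanol and quantified by LC-MS/MS (1–5000 ng/ml). Cmax is the observed value.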

[9] = Cmax in Sprague-Dawley rat sciatic nerve at 10 mg/kg, po administered as single dose measured per gm of tissue by LC-MS/MS analysis; format: ADME, organism-based; set-up: dose 10 mg/kg, route oral; how it was run: as §3
[10] = Cmax in Sprague-Dawley rat kidney at 10 mg/kg/day, po administered for 5 days measured per gm of tissue by LC-MS/MS analysis; format: ADME, organism-based; set-up: dose 10 mg/kg/day, route oral; how it was run: as §3
[11] = Phase 1 metabolic stability in dog liver microsomes assessed as compound remaining at 10 uM measured for 1 hr by LC-MS/MS analysis; format: ADME, Canis lupus familiaris; settings: read-out: Stability
How it was run: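 Liver microsomes (0.5 mg/ml) were incubated with 10 µM compound (final) in 100 mM potassium phosphate, pH 7.4. An NADPH-regenerating system was present: 1.3 mM NADPH, 3.3 mM glucose 6-phosphate, 3.3 mM MgCl2, 0.4 U/ml G6PDH and 50 µM sodium citrate. Runs were in duplicate, with samples taken up to 1 h and quenched with acetonitrile containing internal standard. Loss of compound was followed by LC-MS/MS.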

[12] = Phase 2 metabolic stability in mouse liver microsomes assessed as compound remaining at 10 uM measured for 1 hr by LC-MS/MS analysis; format: ADME; settings: read-out: Stability
How it was run: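 Glucuronidation in liver microsomes of the named species, 0.5 mg/ml protein, compound at 10 μM final, in 50 mM Tris-HCl pH 7.5 with 8 mM MgCl2 and 25 μg/ml alamethicin. Preincubated at 37°C, then started with 2 mM UDPGA (final); cofactor-free controls run alongside. Duplicate reactions, sampled up to 1 h, quenched with cold acetonitrile plus internal standard; disappearance followed by LC-MS/MS.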

[13] = Phase 2 metabolic stability in monkey liver microsomes assessed as compound remaining at 10 uM measured for 1 hr by LC-MS/MS analysis; format: ADME, Macaca mulatta; settings: rhesus monkey, read-out: Stability
How it was run: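 For glucuronidation, compound was preincubated at 37°C in 50 mM Tris-HCl, pH 7.5, with 0.5 mg/ml liver microsomes, 8 mM MgCl2 and 25 µg/ml alamethicin. Reactions were started in duplicate with 2 mM UDPGA (final). Samples were taken up to 1 h, quenched with acetonitrile containing internal standard, and compound disappearance was measured by LC-MS/MS.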

[14] = Phase 2 metabolic stability in dog liver microsomes assessed as compound remaining at 10 uM measured for 1 hr by LC-MS/MS analysis in absence of cofactors; format: ADME, Canis lupus familiaris; settings: read-out: Stability
How it was run: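 Cofactor-free controls were run for each microsomal incubation: 0.5 mg/ml liver microsomes with 10 µM compound, omitting cofactors, so that cofactor-independent degradation could be measured. Samples were taken up to 1 h, quenched with acetonitrile containing internal standard, and the percent remaining was determined by LC-MS/MS.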

[15] = Cmax in Sprague-Dawley rat sciatic nerve at 10 mg/kg/day, po administered measured per gm of tissue for 5 days by LC-MS/MS analysis; format: ADME, organism-based; set-up: dose 10 mg/kg/day, route oral; how it was run: as §3
Rattus norvegicus = experiment: Analgesic activity in Sprague-Dawley rat chronic constriction injury model assessed as change in paw withdrawal latency at 10 mg/kg/day, po measured 7 days after drug treatment cessation (reference value: -2.68 +/-0.43 s); format: functional
[16] = Cmax in Sprague-Dawley rat at 0.1 mg/kg, po administered via gavage measured under fasted conditions by LC-MS/MS analysis; format: ADME, organism-based; set-up: dose 0.1 mg/kg, route oral; settings: in vivo
How it was run: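 Fasted male Sprague-Dawley rats (280–330 g) received 0.1, 1, 10 or 30 mg/kg by oral gavage in 50 mM HEPES buffered saline, pH 7.4. Blood drawn at 0.25–24 h into heparin/NEM tubes; plasma analyzed by LC-MS/MS. Cmax taken as observed. AUC by linear trapezoidal rule with extrapolation by λz. Cl/F and Vd/F reported. Mean ± S.D., n = 4–9.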

[17] = Clearance in Sprague-Dawley rat at 30 mg/kg, iv administered as bolus injection measured under fasted conditions by LC-MS/MS analysis; format: ADME, organism-based; set-up: dose 30 mg/kg, route intravenous; settings: in vivo
How it was run: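 Male Sprague-Dawley rats (280–330 g), jugular vein cannulated, fasted overnight until 4 h post-dose. Single tail-vein bolus of 0.1, 1, 10 or 30 mg/kg in 50 mM HEPES buffered saline, pH 7.4. Blood drawn 0–24 h into heparin tubes containing NEM. Plasma quantified by LC-MS/MS after NEM derivatization. Noncompartmental analysis: AUClast by linear trapezoidal rule, Cl = dose/AUC0-∞. Mean ± S.D., n = 4–9.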

[18] = Half life in Sprague-Dawley rat at 30 mg/kg, po administered via gavage measured under fasted conditions by LC-MS/MS analysis; format: ADME, organism-based; set-up: dose 30 mg/kg, route oral; settings: in vivo

- AUC(0-inf) [1]: 37100 ng·h/mL
- Vd/F [2]: 1.09 L/kg
- clearance [3]: 2 mL/min/kg
- Vd [4]: 19 L/kg
- Cmax [5]: 68000 ng/mL
- Vd [6]: 0.72 L/kg
- Cmax [7]: 10500 ng/mL
- Cmax [8]: 405 ng/g
- Cmax [9]: 203 ng/g
- Cmax [10]: 388 ng/g
- remaining at 1 h, 10 µM [11]: > 90%
- remaining at 1 h, 10 µM [12]: > 90%
- remaining at 1 h, 10 µM [13]: > 90%
- remaining at 1 h, 10 µM [14]: > 90%
- Cmax [15]: 165 ng/g
- Cmax [16]: 62.6 ng/mL
- clearance [17]: 3 mL/min/kg
- half-life [18]: 3.15 h
Structure (SMILES): O=C(O)c1cccc(-c2cccc(CCS)c2C(=O)O)c1
- Time (Rattus norvegicus): -1.53 s
